Experimental findings from ChEMBL document CHEMBL1649179, “Pharmacokinetics of LB80331 and LB80317 following oral administration of LB80380, a new antiviral agent for chronic hepatitis B (CHB), in healthy adult subjects, CHB patients, and mice” (Antimicrob Agents Chemother, 2009) are described below.

Each structure is given as a SMILES string.

The test system of data set [1] is Homo sapiens. Nature of the data set: Half life in chronic hepatitis B virus infected patient assessed as (1-((2-amino-9H-purin-9-yl)methyl)cyclopropoxy)me at 60 mg, po qd for 4 weeks by LC-MS analysis. The format is ADME, organism-based. Conditions: in vivo, 672 h. The gist of the method:
(§1)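 CHB patients given LB80380 orally once daily for 4 weeks. Plasma was sampled on day 1 and at steady state (weeks 2–4), predose and 0.5, 1, 2, 3, 4, 6, 8 and 24 h postdose. LB80331 was measured by validated LC-MS/MS (LLOQ 5 ng/ml). Terminal-phase apparent t1/2 came from noncompartmental analysis and was flagged if extrapolated AUC exceeded 20% of AUC0-24.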

The test system of data set [2] is Homo sapiens. Nature of the data set: Half life in chronic hepatitis B virus infected patient assessed as (1-((2-amino-9H-purin-9-yl)methyl)cyclopropoxy)me at 120 mg, po qd for 4 weeks by LC-MS analysis. The format is ADME, organism-based. Particulars: in vivo, 672 h. The method in brief: as §1
In data set [3] the test system is Homo sapiens. In words: Oral clearance in chronic hepatitis B virus infected patient assessed as (1-((2-amino-9H-purin-9-yl)methyl)cyclopropoxy)me at 120 mg, po qd for 4 weeks by LC-MS analysis. In kind it is ADME, organism-based. Particulars: in vivo, 672 h. The gist of the method:
(§2)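 Oral LB80380 was given once daily for 4 weeks to CHB patients. Plasma LB80331 was quantified by validated LC-MS/MS after protein precipitation, with stable-isotope internal standard, at baseline and steady state (weeks 2–4), 0–24 h postdose. Noncompartmental CL/F was calculated as dose (adjusted for LB80380/LB80331 molecular weights) divided by AUC (AUC0-∞ single dose; AUC0-24 steady state).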

Data set [4] relates to Homo sapiens. Nature of the data set: Cmax in chronic hepatitis B virus infected patient assessed as (1-((2-amino-9H-purin-9-yl)methyl)cyclopropoxy)me at 240 mg, po qd for 4 weeks by LC-MS analysis. In kind it is ADME, organism-based. Also on record: dose 240 mg, route oral. Particulars: in vivo, 672 h. The gist of the method:
(§3)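 CHB patients, oral once daily for 4 weeks. Plasma sampled at steady state (weeks 2–4), predose and at 0.5, 1, 2, 3, 4, 6, 8 and 24 h postdose. LB80331 measured by validated LC-MS/MS (LLOQ 5 ng/ml) after protein precipitation with a stable-isotope internal standard. Cmax by noncompartmental analysis.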

The test system of data set [5] is Plasma. Nature of the data set: Tmax in CD-1 mouse plasma assessed as (1-((2-amino-9H-purin-9-yl)methyl)cyclopropoxy)me at 30 mg/kg, po administered as single dose by LC-MS analysis. In kind it is ADME, organism-based. Details: dose 30 mg/kg, route oral. Particulars: in vivo. The gist of the method: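 Male CD-1 mice received 30 mg/kg orally in 100% PEG 400. Plasma and snap-frozen liver were taken from 3 mice per time point at 1, 2, 4, 6, 10, 24 and 36 h. Samples were extracted with perchloric acid and neutralized with ammonium bicarbonate. Free LB80331/LB80317 was measured directly by LC-MS/MS; total, including di- and triphosphates, was measured after calf intestinal phosphatase treatment.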

Data set [6] has as its system Plasma. Nature of the data set: AUC (0 to infinity) in CD-1 mouse plasma assessed as (1-((2-amino-9H-purin-9-yl)methyl)cyclopropoxy)me at 30 mg/kg, po administered as single dose by LC-MS analysis. The format is ADME, organism-based. Details: time infinity, dose 30 mg/kg, route oral. Conditions: in vivo. The gist of the method:
(§4)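 Male CD-1 mice given a single oral dose in 100% PEG 400. Samples extracted with perchloric acid and neutralized with ammonium bicarbonate. One aliquot assayed for the free analyte; the other treated with calf intestinal phosphatase to give the total including di-/triphosphates. Analysis by LC-MS/MS.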

For a further data set, the system named is Liver. In words: AUC (0 to 36 hrs) in CD-1 mouse liver assessed as di- and triphosphates of (1-((2-amino-9H-purin-9-yl)methyl)cyclopropoxy)me at 30 mg/kg, po administered as single dose by LC-MS analysis. In kind it is ADME, organism-based. Details: time < 36 hr, dose 30 mg/kg, route oral. Conditions: in vivo. The gist of the method:
as §4

For data set [7], the system named is Homo sapiens. Nature of the data set: Cmax in fasted healthy human assessed as (1-((2-amino-9H-purin-9-yl)methyl)cyclopropoxy)me at 60 mg, po administered as single dose by LC-MS analysis. In kind it is ADME, organism-based. Also on record: dose 60 mg, route oral. Conditions: in vivo. The gist of the method: (§5)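 Healthy subjects given a single oral dose after an overnight fast or after a high-fat breakfast. Plasma LB80331 measured by validated LC-MS/MS (LLOQ 5 ng/ml) after protein precipitation. Cmax by noncompartmental analysis.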

Data set [8] concerns Homo sapiens. Nature of the data set: Cmax in high fat diet fed healthy human assessed as (1-((2-amino-9H-purin-9-yl)methyl)cyclopropoxy)me at 60 mg, po administered as single dose by LC-MS analysis. The format is ADME, organism-based. Also on record: dose 60 mg, route oral. Particulars: in vivo. The gist of the method:
as §5

Data set [9] relates to Homo sapiens. Nature of the data set: Tmax in chronic hepatitis B virus infected patient assessed as (1-((2-amino-9H-purin-9-yl)methyl)cyclopropoxy)me at 30 mg, po administered as single dose by LC-MS analysis. Particulars: in vivo. The format is ADME, organism-based. The gist of the method:
(§6)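 Daily oral LB80380 was given to CHB patients over 4 weeks. Blood was drawn on day 1 and at steady state (weeks 2–4), predose and 0.5–24 h postdose. Plasma LB80331 (LLOQ 5 ng/ml) and LB80317 (LLOQ 10 ng/ml) were measured by LC-MS/MS after protein-precipitation extraction. Tmax was taken by noncompartmental analysis.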

The subject of data set [10] is Homo sapiens. In words: AUC (0 to infinity) in chronic hepatitis B virus infected patient assessed as (1-((2-amino-9H-purin-9-yl)methyl)cyclopropoxy)me at 60 mg, po administered as single dose by LC-MS analysis. In kind it is ADME, organism-based, Plasma. Details: dose 60 mg, time infinity, route oral. Conditions: in vivo. The method in brief:
(§7)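 CHB patients (HBsAg/HBeAg positive), six per dose cohort, given a first oral dose on day 1. Plasma sampled at baseline. Analysis by validated LC-MS/MS after protein precipitation with a stable-isotope internal standard; LLOQ 5 ng/ml for LB80331. Noncompartmental analysis gives Cmax and AUC0-∞.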

For data set [11], the system named is Homo sapiens. Nature of the data set: Tmax in chronic hepatitis B virus infected patient assessed as (1-((2-amino-9H-purin-9-yl)methyl)cyclopropoxy)me at 60 mg, po administered as single dose by LC-MS analysis. The format is ADME, organism-based. Particulars: in vivo. The gist of the method:
as §6

Data set [12] relates to Homo sapiens. Nature of the data set: Oral clearance in chronic hepatitis B virus infected patient assessed as (1-((2-amino-9H-purin-9-yl)methyl)cyclopropoxy)me at 60 mg, po administered as single dose by LC-MS analysis. The format is ADME, organism-based. Conditions: in vivo. The method in brief: as §2
The test system of data set [13] is Homo sapiens. In words: AUC (0 to infinity) in chronic hepatitis B virus infected patient assessed as (1-((2-amino-9H-purin-9-yl)methyl)cyclopropoxy)me at 120 mg, po administered as single dose by LC-MS analysis. In kind it is ADME, organism-based, Plasma. Also on record: dose 120 mg, time infinity, route oral. Conditions: in vivo. The method in brief: as §7

The test system of data set [14] is Homo sapiens. In words: Cmax in chronic hepatitis B virus infected patient assessed as (1-((2-amino-9H-purin-9-yl)methyl)cyclopropoxy)me at 120 mg, po administered as single dose by LC-MS analysis. In kind it is ADME, organism-based. Conditions: in vivo. Details: dose 120 mg, route oral. The method in brief: as §7
For data set [15], the system named is Homo sapiens. Nature of the data set: Half life in chronic hepatitis B virus infected patient assessed as (1-((2-amino-9H-purin-9-yl)methyl)cyclopropoxy)me at 120 mg, po administered as single dose by LC-MS analysis. The format is ADME, organism-based. Conditions: in vivo. The gist of the method: as §1
Data set [16] deals with Homo sapiens. Nature of the data set: Cmax in chronic hepatitis B virus infected patient assessed as (1-((2-amino-9H-purin-9-yl)methyl)cyclopropoxy)me at 240 mg, po administered as single dose by LC-MS analysis. The format is ADME, organism-based. Particulars: in vivo. Details: dose 240 mg, route oral. The method in brief: as §7
In data set [17] the test system is Homo sapiens. Nature of the data set: Tmax in chronic hepatitis B virus infected patient assessed as (1-((2-amino-9H-purin-9-yl)methyl)cyclopropoxy)me at 240 mg, po administered as single dose by LC-MS analysis. Conditions: in vivo. The format is ADME, organism-based. The method in brief:
as §6

Data set [18] has as its system Homo sapiens. In words: Cmax in chronic hepatitis B virus infected patient assessed as (1-((2-amino-9H-purin-9-yl)methyl)cyclopropoxy)me at 30 mg, po qd for 4 weeks by LC-MS analysis. The format is ADME, organism-based. Details: dose 30 mg, route oral. Conditions: in vivo, 672 h. The method in brief: as §3
Data set [19] relates to Homo sapiens. In words: Cmax in chronic hepatitis B virus infected patient assessed as (1-((2-amino-9H-purin-9-yl)methyl)cyclopropoxy)me at 60 mg, po qd for 4 weeks by LC-MS analysis. Details: dose 60 mg, route oral. In kind it is ADME, organism-based. Conditions: in vivo, 672 h. The gist of the method:
as §3

Usually CL/F stands for the apparent clearance, not corrected for the fraction that reaches the circulation. As usually defined, the Cmax is the maximum level reached in the sampled fluid or tissue. The Tmax is the time at which the peak concentration occurs. For orientation: AUC means the area under the concentration-time curve, a measure of exposure. `Nc1ncc2ncn(CC3(OCP(=O)(O)O)CC3)c2n1` [BESIFOVIR]: the t1/2 was 3 h in the data set with Homo sapiens [1], 3.1 h in the data set on Homo sapiens [2] and 3 h with Homo sapiens [15]. Besides, the apparent clearance (CL/F) came out at 304 mL/min with Homo sapiens [3] and 244 mL/min with Homo sapiens [12]. Further, the Cmax was determined as 1164 ng/mL in the data set with Homo sapiens [4]; 286 ng/mL in the data set on Homo sapiens [7]; 246 ng/mL in the data set with Homo sapiens [8]; 805 ng/mL in the data set on Homo sapiens [14]; 1076 ng/mL in the data set on Homo sapiens [16]; 192 ng/mL in the data set on Homo sapiens [18]. The Cmax with Homo sapiens [19] amounted to 362 ng/mL. Besides, the Tmax with Plasma [5] was found to be 1 h; in the data set on Homo sapiens [9] it was 1.5 h; in the data set with Homo sapiens [11] it was 2 h; with Homo sapiens [17], 2 h. The AUC is 17 µM·h in the data set on Plasma [6], 64 µM·h in the data set on Liver, 2344 ng·h/mL in the data set with Homo sapiens [10] and 4374 ng·h/mL with Homo sapiens [13].
